Measurements taken from PMC11567926 (Current Research in Food Science, 2024).
Residues, ends and D or L forms follow the SMILES beside them.

Assays:
[1] = biological target: T1, DPP-IV (Homo sapiens, UniProt P27487); experiment: in vitro DPP-IV inhibitory activity; type: biochemical; details: synthesized peptides, in vitro enzyme assay
Outline: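 Human DPP-IV (0.1 U/mL) and Gly-Pro-p-nitroanilide (2 mmol/L) solutions made in 100 mmol/L Tris-HCl, pH 8.0. Substrate and sample preincubated 10 min at 37 °C under subdued light. Enzyme then added and incubated 1 h at 37 °C. Stopped with 1 mol/L sodium acetate, pH 4.0, and absorbance read at 405 nm. Inhibition calculated from sample, sample-blank, control and blank absorbances.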

[2] = system: Caco-2 cells; experiment: Caco-2 cell viability, MTT colorimetric assay; type: cell-based, human; details: 8 mM peptide, 4 h
Outline: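 Caco-2 cells grown in DMEM with 10% FBS and 1% penicillin-streptomycin at 37 °C, 5% CO2. Seeded at 5 × 10^4 cells/well and incubated 24 h. Medium replaced with peptide at 0.5, 1, 2, 4 or 8 mM for 4 h, 6 replicates per sample. MTT solution (5 mg/mL) added for 4 h, formazan dissolved in DMSO with ~15 min shaking, OD read at 490 nm.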

[3] = system: Caco-2 cell monolayer; experiment: Caco-2 cell monolayer transmembrane transport; type: in vitro ADME, human; details: 4 mM, 120 min
Outline: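 Caco-2 cells seeded at 2 × 10^5 cells/mL on the apical side of 0.4 μm-pore Transwells and cultured 21 days to a differentiated monolayer; TEER over 350 Ω cm2 required. Both sides washed twice and equilibrated 30 min in HBSS. Peptide added apically, HBSS basolaterally, 120 min in incubator. AP and BL liquids analysed by RP-HPLC (1 mL/min, 30 °C column, 220 nm).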

[4] = biological target: T1, DPP-IV; experiment: cell-based
[5] = system: Caco-2 cells; details: 4 mM; ref Mu et al., 2024; cited from earlier work
[6] = system: glucose metabolism; details: 300 mg/kg, OGTT normal rats; ref Uenishi et al. (2012); cited from earlier work

T1 sequence (P27487 whole entry): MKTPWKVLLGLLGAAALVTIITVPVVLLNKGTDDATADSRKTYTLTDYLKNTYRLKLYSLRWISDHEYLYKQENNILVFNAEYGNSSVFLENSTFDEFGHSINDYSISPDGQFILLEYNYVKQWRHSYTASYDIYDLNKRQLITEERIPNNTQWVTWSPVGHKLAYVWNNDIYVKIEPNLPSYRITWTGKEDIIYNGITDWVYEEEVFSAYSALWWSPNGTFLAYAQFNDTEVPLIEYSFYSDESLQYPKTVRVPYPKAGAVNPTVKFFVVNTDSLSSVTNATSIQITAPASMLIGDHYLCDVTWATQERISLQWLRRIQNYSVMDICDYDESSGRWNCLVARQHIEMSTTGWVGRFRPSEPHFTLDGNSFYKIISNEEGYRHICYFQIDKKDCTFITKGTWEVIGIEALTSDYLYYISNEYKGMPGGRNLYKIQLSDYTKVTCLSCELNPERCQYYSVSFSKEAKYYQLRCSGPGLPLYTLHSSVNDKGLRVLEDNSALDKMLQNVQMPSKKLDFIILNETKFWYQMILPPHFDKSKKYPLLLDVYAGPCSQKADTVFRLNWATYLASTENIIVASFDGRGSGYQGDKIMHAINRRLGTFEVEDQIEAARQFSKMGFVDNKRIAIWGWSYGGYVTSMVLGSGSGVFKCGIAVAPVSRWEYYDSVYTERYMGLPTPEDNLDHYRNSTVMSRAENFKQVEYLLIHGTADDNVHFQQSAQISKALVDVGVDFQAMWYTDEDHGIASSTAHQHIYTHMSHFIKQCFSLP

## CC(C)[C@H](N)C(=O)N1CCC[C@H]1C(=O)N[C@@H](Cc1ccccc1)C(=O)N[C@@H](Cc1c[nH]c2ccccc12)C(=O)N[C@@H](C)C(=O)O [VPFWA] (H-VPFWA-OH; N-terminus and C-terminus assumed)
[1]
  IC50: 251 ± 12.8 µM
[2]
  survival rates of Caco-2 cells: 76.03 ± 1.08%
[3]; AP to BL
  passage through the Caco-2 cell monolayer: pass through the Caco-2 cell monolayer intact
[3]; RP-HPLC
  chromatographic peak in the BL-side samples: smallest peak
[4]
  IC50: 325 ± 8.4 µM

## LDATDMVALVG
[5]
  damage to cell viability of Caco-2 cells: least damage to cell viability

## LPQNIPPL
[6]
  glucose metabolism: improved glucose metabolism
  plasma insulin levels: significantly reduced plasma insulin levels

## SPVAEVPFLR
[5]
  damage to cell viability of Caco-2 cells: least damage to cell viability
